Tested on: MS2 coat protein
Experiment: apparent Kd, MS2 coat protein; higher = weaker binding; RNA-MaP array; FMN 200 µM where present
Summary of the method: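 Stalled E. coli RNA polymerase transcribed each design on Illumina sequencing-chip clusters. The clusters were titrated with SNAP-549-labelled MS2 coat protein, starting at 0.7 or 1.5 nM and doubling up to 3 µM, first without ligand and then with constant ligand, in 100 mM Tris-HCl pH 7.5, 80 mM KCl, 4 mM MgCl2, BSA, DTT, yeast tRNA and Tween-20. Green signal was normalised to red-channel RNA signal and to the control-cluster median Fmax. The apparent Kd is the median of filtered binding-curve fits made for each cluster.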

[1] = designed as: ON switch for flavin mononucleotide, no ligand
[2] = ligand present: flavin mononucleotide, designed as: ON switch for flavin mononucleotide
[3] = designed as: OFF switch for flavin mononucleotide, no ligand
[4] = ligand present: flavin mononucleotide, designed as: OFF switch for flavin mononucleotide

Sequence | apparent Kd [1] | apparent Kd [2] | apparent Kd [3] | apparent Kd [4]
AAAAAAAAAAGGCAGGAUAUCUAAAAAAAAACAUGAGGAUCACCCAUGUAAAAAAAAAAAAAGUGGGAGAAGGGCCAAAAAAAAAA | 35.9 nM | 18.1 nM | – | –
AAAAAAAAAAGUCAGGAUAUACAAAUUUUUACAUGAGGAUCACCCAUGUUAAAAAAAAAAAAAAAGUAGAAGGGACAAAAAAAAAA | 20.9 nM | 16.9 nM | – | –
AAAAAACAUGAGGAUCACCCAUGUAAGGAUAUGCUGAAAAACACGGAAAAAACGUGCAGCAGAAGGUACAAAAG | – | – | 59.5 nM | 85.9 nM
AAAAAACAUGAGGAUCACCCAUGUCCUCGGACAUGAGGAUAUGUACAGACUUCGGUCUGUACAGAAGGCAUGUCUU | 302 nM | 308 nM | – | –
AAAAAACAUGAGGAUCACCCAUGUCCUCGGACGUGAGGAUAUGUACAGACUUCGGUCUGUACAGAAGGCAUGUCAA | 408 nM | 604 nM | – | –
AAAAAACAUGAGGAUCACCCAUGUCUUCGGACAUGAGGAUAUGUACAGACUUCGGUCUGUACAGAAGGCAUGUCUU | 97.2 nM | 22.8 nM | – | –
AAAAAACAUGAGGAUCACCCAUGUGAGGAUAUCACUAGUCAGUCCUCGGAGUGAGUACUGAGAAGGCACAUAAA | – | – | 68.1 nM | 44.9 nM
AAAAAACAUGAGGAUCACCCAUGUGAGGAUAUCCGAAAAAAAAAAAAAAAAAAAAAAAGGAGAAGGCGCAGCAA | – | – | 242 nM | 206 nM
AAAAAACAUGAGGAUCACCCAUGUGAGGAUAUGAUGCGAAUAAAGAAAGAAGAAAGCAUCAGAAGGCACAUAUG | – | – | 86.6 nM | 254 nM
AAAAAACAUGAGGAUCACCCAUGUGAGGAUAUGCGAAAAAAAAAAAAAAAAAAAAAAAGCAGAAGGUACAAAAA | – | – | 92.2 nM | 47.6 nM
AAAAACAGAGGAUAUACAAAAUGAUGACGAAAGUCAUCAAAACAUGAGGAUCACCCAUGUAGAAGGCUGAAAAA | – | – | 25.9 nM | 22.9 nM
AAAAAGCGAGGAUAUACAUAGCUAAGACAAAUAAGCAAAAAACAUGAGGAUCACCCAUGUAGAAGGCGCAAAAA | – | – | 19.2 nM | 15.4 nM
AAAAAGCGAGGAUAUACAUGAGGAUCACCCAUGUGAAAAAAAAAAAAAAAAAAAAAAAGUAGAAGGCGCAAAAA | – | – | 85.8 nM | 65.3 nM
AAAAAGCGAGGAUAUGCGGGCGGGUGCGGCCAGCCGAUGUGACAUGAGGAUCACCCAUGUAGAAGGCGCAAAAA | – | – | 12.3 nM | 15.1 nM
AAAAAGGCAGGAUAUACAUGAGGAUCACCCAUGUAAAGAAAGAAAGAAGAAAGGGAAAGUAGAAGGGCCAAAAA | – | – | 38.2 nM | 46 nM
AAAAAGGGAGGAUAUACAUGAGGAUCACCCAUGUGAAAAAAAAAAAAAAAAAAAAAAAGUAGAAGGCCCAAAAA | – | – | 67.1 nM | 53.8 nM
AAAAAGUCAGGAUAUACGAAAAAAAAAAAAAAAAAAAAAAAGUAGAAGGGACAUGAGGAUCACCCAUGUGAAAA | – | – | 74.7 nM | 39.3 nM
AAAAAGUGAGGAUAUCGGAAAAAAAAAAAAAAAAAAAAAAACGAGAAGGCACAUGAGGAUCACCCAUGUAAAAA | – | – | 42.3 nM | 33.6 nM
AAAAAGUGAGGAUAUGCUGCUCGUCACUUGCGUGAUGAGUAGCAGAAGGCACAUGAGGAUCACCCAUGUAAAAA | – | – | 36.2 nM | 42.8 nM

Sequence | apparent Kd [1] | apparent Kd [2] | apparent Kd [3] | apparent Kd [4]
AAAAAGUUAGGAUAUACAUGAGGAUCACCCAUGUACAUAUAUGGAGAAAAAAACAGUAGUAGAAGGGACAAAAA | – | – | 25.6 nM | 35.1 nM
AAAACAUGAGGAUCACCCAUGUAAAGAACGCUUAAUAGAUCUGAGGAUAUACUAGAAUUUACGUAGUAGAAGGCAGUGGGUACA | 31.3 nM | 25.3 nM | – | –
AAAACAUGAGGAUCACCCAUGUAAAGAACGGUUAAUAAAUGUGAGGAUAUACUAAAAUUUUCGUAGUAGAAGGCACUGGGUACA | 22.2 nM | 24.8 nM | – | –
AAAACAUGAGGAUCACCCAUGUAAAGAACGGUUAAUAGAUGUGAGGAUAUACUAGAAUUUAGGUAGUAGAAGGCACUGGGUACA | 21.7 nM | 23.4 nM | – | –
AAAACAUGAGGAUCACCCAUGUAAAGAUCGGUUGAUGAAAGUGAGGAUAUACAAAAUUUUAUGGAGUAGAAGGCACUGGGUUGA | 67.4 nM | 47.7 nM | – | –
AAAACAUGAGGAUCACCCAUGUUUAGAUCGGUCAAUAGAAGUGAGGAUAUACGAAGUUAAGGCUGGUAGAAGGCACUGGGUACA | 32.4 nM | 32.2 nM | – | –
AAAACCUCAUGAGGAUAUCCAACAUGAGGAUCACCCAUGUUAGUCUCAGUACUAGAUACUUGAGAGGAGAAGGCAUGCCAGGGC | 97 nM | 31.6 nM | – | –
AAAACUCAGAUAGGAUAUAUAGGAUAACUUAAGACCUAACAUGAGGAUCACCCAUGUGAUUAUUCGUAGAAGGAUCAUUGAACC | 240 nM | 238 nM | – | –
AAAAGACAUGAGGAUCACCCAUGUAAAGACGUGGGAGGAUAUGUAUGGAAACCAGACUGUACAGAAGGCCUUUGUC | 161 nM | 52.4 nM | – | –
AAAAGACAUGAGGAUCACCCAUGUCAAGACGUGGGAGGAUAUGCAUGGAAAACAUGCUGUGCAGAAGGCCCGUGUC | 25.6 nM | 17.9 nM | – | –
AAAAGACAUGAGGAUCACCCAUGUUAAGACGUGGGAGGAUAUGUAUGGAAAACAUGCUGUACAGAAGGCCCGUGUC | 53.8 nM | 19.7 nM | – | –
AAAAGCUAAGGAUAUACAUGAGGAUCACCCAUGUACACCGGUACGGGUGCGAACUCCUGUAGAAGGUGGGAUAA | – | – | 148 nM | 159 nM
AAAAGGUUAGGAUAUGCGUGGAAAAAGUGUAUCUAAAAAAAACAUGAGGAUCACCCAUGUAGAAGGGACUUAAA | – | – | 45.3 nM | 44 nM
AAAAGUUUGGAGGAUAUCCAUCCAAACGGAUAAGGAGAAGGCCGGACAUGAGGAUCACCCAUGUGAUUAGGUUA | – | – | 14.2 nM | 24.8 nM
AAAAUACAUGAGGAUCACCCAUGUCAGGAUAUGCUAAAAAAAAAAUUAAAAAAAAAAUGUAGAAGGGACUAAAA | – | – | 99 nM | 106 nM
AAAAUCAAGUCAGGAUAUCGUGCGGUUGGUCGUUACAUGAGGAUCACCCAUGUCUUCCGGUAGCUCGAGAAGGGACGUGAGCCC | 18.6 nM | 8.33 nM | – | –
AAAAUGUGUACAUGAGGAUCACCCAUGUAUCGACUCCAAAGCAAGGAUAUGAUCAUGGGAAUUGGUCAGAAGGUGCAGGGUCUG | 205 nM | 25.8 nM | – | –
AAACACAGACAUGAGGAUCACCCAUGUUAUGAAGAUACUGGGAGAAGGGCGAUUGCAAAGCAAUCGCAGGAUAUUCGUAUUGUG | 31.2 nM | 11 nM | – | –
AAACACGGACAUGAGGAUCACCCAUGUGGCGAAAGCCUAGGGAGAAGGCAGUAUGCAAAGCAUUCUGAGGAUAUUCAUACCGUG | 160 nM | 13.4 nM | – | –

Sequence | apparent Kd [1] | apparent Kd [2] | apparent Kd [3] | apparent Kd [4]
AAACACGGACAUGAGGAUCACCCAUGUGGCGAAAGCCUUGGGAGAAGGCCGAUAGCAAAGCUAUCGGAGGAUAUUCAUACCGUG | 1200 nM | 61 nM | – | –
AAACAUGUCCGAGGAUAUCUGAGAUCAUUUUCAAGAGAAGGCGGACAUGAGGAUCACCCAUGUCUCUCCUCAUCAACUCCAAAU | – | – | 18.8 nM | 136 nM
AAACAUGUCCGAGGAUAUCUGAGAUCAUUUUCAAGAGAAGGCGGACAUGAGGAUCACCCAUGUCUCUCCUCAUCGACUCCAAAU | – | – | 6.32 nM | 21.1 nM
AAACAUGUCCGAGGAUAUCUGGAAACAUUUCCAAGAGAAGGCGGACAUGAGGAUCACCCAUGUCUCUCCUCAUCAAAUCCAAAU | – | – | 9.18 nM | 88.9 nM
AAACAUGUCCGAGGAUAUCUGGAAACAUUUUCAAGAGAAGGCGGACAUGAGGAUCACCCAUGUCUCUCCUCAUCAAGUACAAAU | – | – | 7.33 nM | 46.3 nM
AAACUGCAUGUGAGGAUAUGCACCGGCUAAACCGGGCAGAAGGCACAUGAGGAUCACCCAUGUCAUCCUAUUGC | – | – | 9.41 nM | 18.4 nM
AAACUGUGAGGAUAUGGUGAGUAGUGCCUGAGCGCUGCUCACCAGAAGGCACAUGAGGAUCACCCAUGUAUAAC | – | – | 24.8 nM | 62.1 nM
AAAGAAGCACUUGGAACCGGACAAUGAGAAGGCCACGCACAUGAGGAUCACCCAUGUAAAGCUAUGGAGGAUAUCAUGAUGGAU | 46.4 nM | 6.73 nM | – | –
AAAGGACAUGAGGAUCACCCAUGUGAGGAUAUGCUCUACGAACGAAUACACAUGAGAAGCAGAAGGCACAUAAG | – | – | 151 nM | 247 nM
AAAGGACGAGGAUAUACAUGAGGAUCACCCAUGUAAGAAGCAUAAUAAAAUAACUUAUGUAGAAGGCGUCCAAA | – | – | 20.5 nM | 84.4 nM
AAAGGCCGAGGAUAUACAUGAGGAUCACCCAUGUGGACUCUGCAGAAUUGAUACCUUGGUAGAAGGUGGACCGG | – | – | 23 nM | 18.4 nM
AAAGUUGGUAGGCCCUCGGAACAUGAGGAUCACCCAUGUAAGGAGGAUAUGCCCGGUACCCGCUGGCAGAAGGCCUUAUAAGAC | – | – | 6.74 nM | 42.5 nM
AAAUCACAUGAGGAUCACCCAUGUGAGGAUAUGAUACUAUGUACUUCGGUACAUAGUAUCAGAAGGCAUGUGGA | – | – | 32 nM | 36.8 nM
AAAUCAGCAGGAUAUACGAUGUUAUGCUAGAUAGCGGGACCACAUGAGGAUCACCCAUGUAGAAGGGCUAGAUA | – | – | 35 nM | 30.8 nM
AAAUCUCAGAUAGGAUAUAUAGGAUAACUUAAGACCUAACAUGAGGAUCACCCAUGUGAUUAUUCGUAGAAGGAUCAUUGACCC | 166 nM | 175 nM | – | –
AAAUUAAGAAGAGGAUAUUGACAUGAGGAUCACCCAUGUAUUUGGGAAUGUUUACUGAAUUCUUACAAGAAGGUUUACGAACUU | – | – | 157 nM | 99.7 nM
AAAUUUAACGAAGGAUAUGCUGACAUGAGGAUCACCCAUGUGUGCCUUGUGUUGCUGAAACGGGAGCAGAAGGUCGUAUACAUA | – | – | 694 nM | 1180 nM
AAAUUUAACGAAGGAUAUGCUGACAUGAGGAUCACCCAUGUGUGCUUUGUGUUGCUGAAAUUGGAGCAGAAGGUCGUAUACAUA | – | – | 101 nM | 148 nM

From the EternaBench riboswitch data
